Laboratory results published in ChEMBL document CHEMBL1137218, “Long hydrocarbon chain ether diols and ether diacids that favorably alter lipid disorders in vivo” (J Med Chem, 2004).

Key:
Assay type in all cases: functional
Rattus norvegicus [1] = assay: Serum HDL cholesterol levels in female obese rats one week post treatment at 3 mg/kg oral dose; pretreatment value = 59 mg/dL
Rattus norvegicus [2] = assay: Serum NEFA levels in female obese rats two weeks post treatment at 100 mg/kg oral dose; pretreatment value = 1.1 mg/dL
Rattus norvegicus [3] = assay: Blood glucose levels in female obese rats one week post treatment at 30 mg/kg oral dose; pretreatment value = 109 mg/dL
Rattus norvegicus [4] = assay: Serum Triglyceride levels in female obese rats one week post treatment at 10 mg/kg oral dose; pretreatment value = 943 mg/dL
Rattus norvegicus [5] = assay: Serum HDL cholesterol levels in female obese rats two weeks post treatment at 3 mg/kg oral dose; pretreatment value = 59 mg/dL
Rattus norvegicus [6] = assay: Serum HDL cholesterol levels in female obese rats two weeks post treatment at 10 mg/kg oral dose; pretreatment value = 56 mg/dL
Rattus norvegicus [7] = assay: Serum HDL cholesterol levels in female obese rats two weeks post treatment at 30 mg/kg oral dose; pretreatment value = 42 mg/dL
Rattus norvegicus [8] = assay: Blood glucose levels in female obese rats one week post treatment at 100 mg/kg oral dose; pretreatment value = 105 mg/dL
Rattus norvegicus [9] = assay: Blood glucose levels in female obese rats two weeks post treatment at 10 mg/kg oral dose; pretreatment value = 112 mg/dL
Rattus norvegicus [10] = species: Rattus norvegicus; assay: In vitro inhibitory concentration against lipid synthesis in primary rat hepatocyte culture
How it was run: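 Primary hepatocytes isolated from male Sprague-Dawley rats (Seglen method) and plated on collagen in DMEM with 20% FBS, 100 nM insulin, 25 mM glucose. Medium made serum-free after 4 h, cultured overnight to monolayers. Then 4 h incubation with 0.25 μCi [14C]-acetate/well (1 Ci/mol) and 0–300 μM compound. Lipids extracted into scintillant and counted. IC50 derived from lipid synthesis rates by nonlinear sigmoidal fit.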

Rattus norvegicus [11] = assay: Serum Non-HDL cholesterol levels in female obese rats two weeks post treatment at 30 mg/kg oral dose; pretreatment value = 31 mg/dL
How it was run: (§1)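 Female obese Zucker fatty rats (10–12 weeks, 400–500 g), once-daily oral gavage in 20% EtOH/80% PEG-200 (v/v) for up to 14 days. Serum drawn after a 6 h fast, pre-dose and at days 7 and 14. Non-HDL cholesterol is serum total cholesterol times the percent area of the non-HDL peaks in a Superose 6HR gel-filtration profile with on-line cholesterol detection. n = 4 per dose.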

Rattus norvegicus [12] = assay: Serum Non-HDL cholesterol levels in female obese rats two weeks post treatment at 100 mg/kg oral dose; pretreatment value = 23 mg/dL; how it was run: as §1
Rattus norvegicus [13] = assay: Percent change from pre-treatment triglycerides level at 100 mg/Kg after 1 week
How it was run: (§2)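 Female obese Zucker fatty rats Crl:(Zuc)-faBR, 10–12 weeks old (400–500 g), n=3–4, fed chow. Dosed by oral gavage once daily in 20% EtOH/80% PEG-200 for up to 14 days. Serum taken after a 6 h fast before dosing, at day 7 (orbital plexus) and at day 14 (cardiac puncture). TG by enzymatic kit on analyzer. HDL-C and non-HDL-C from Superose 6 gel-filtration profile area × total cholesterol. Results given as % change from pretreatment.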

Rattus norvegicus [14] = assay: Percent change from pre-treatment triglycerides level at 100 mg/Kg after 2 weeks; how it was run: as §2
Rattus norvegicus [15] = assay: Percent change from pre-treatment HDL-Cholesterol level at 100 mg/Kg after 1 week; how it was run: as §2
Rattus norvegicus [16] = assay: Percent change from pre-treatment HDL-Cholesterol level at 100 mg/Kg after 2 weeks; how it was run: as §2
Rattus norvegicus [17] = assay: Percent change from pre-treatment Non HDL-Cholesterol level at 100 mg/Kg after 1 week; how it was run: as §2
Rattus norvegicus [18] = assay: Percent change from pre-treatment Non HDL-Cholesterol level at 100 mg/Kg after 2 weeks; how it was run: as §2
Rattus norvegicus [19] = assay: Insulin levels in female obese rats two weeks post treatment at 100 mg/kg oral dose; pretreatment value = 12.7 ng/mL
Rattus norvegicus [20] = assay: Serum NEFA levels in female obese rats two weeks post treatment at 3 mg/kg oral dose; pretreatment value = 1.2 mg/dL
Rattus norvegicus [21] = assay: Serum NEFA levels in female obese rats one week post treatment at 100 mg/kg oral dose; pretreatment value = 1.1 mg/dL
Rattus norvegicus [22] = assay: Insulin levels in female obese rats one week post treatment at 30 mg/kg oral dose; pretreatment value = 9.3 ng/mL
Rattus norvegicus [23] = assay: Insulin levels in female obese rats one week post treatment at 10 mg/kg oral dose; pretreatment value = 8.2 ng/mLL
Rattus norvegicus [24] = assay: Insulin levels in female obese rats two weeks post treatment at 3 mg/kg oral dose; pretreatment value = 12.9 ng/mL
Rattus norvegicus [25] = assay: Serum NEFA levels in female obese rats two weeks post treatment at 10 mg/kg oral dose; pretreatment value = 1.2 mg/dL
Rattus norvegicus [26] = assay: Serum NEFA levels in female obese rats two weeks post treatment at 30 mg/kg oral dose; pretreatment value = 1.3 mg/dL
Rattus norvegicus [27] = assay: Insulin levels in female obese rats one week post treatment at 100 mg/kg oral dose; pretreatment value = 12.7 ng/mL
Rattus norvegicus [28] = assay: Blood glucose levels in female obese rats two weeks post treatment at 100 mg/kg oral dose; pretreatment value = 105 mg/dL
Rattus norvegicus [29] = assay: Serum Non-HDL cholesterol levels in female obese rats one week post treatment at 30 mg/kg oral dose; pretreatment value = 31 mg/dL; how it was run: as §1
Rattus norvegicus [30] = assay: Serum Non-HDL cholesterol levels in female obese rats one week post treatment at 100 mg/kg oral dose; pretreatment value = 23 mg/dL; how it was run: as §1
Rattus norvegicus [31] = assay: Serum Triglyceride levels in female obese rats one week post treatment at 10 mg/kg oral dose; pretreatment value = 1185 mg/dL
Rattus norvegicus [32] = assay: Serum Triglyceride levels in female obese rats one week post treatment at 3 mg/kg oral dose; pretreatment value = 1111 mg/dL
Rattus norvegicus [33] = assay: Serum HDL cholesterol levels in female obese rats one week post treatment at 3 mg/kg oral dose; pretreatment value = 57 mg/dL
Rattus norvegicus [34] = assay: Serum Triglyceride levels in female obese rats two weeks post treatment at 30 mg/kg oral dose; pretreatment value = 1004 mg/dL
Rattus norvegicus [35] = assay: Serum HDL cholesterol levels in female obese rats two weeks post treatment at 10 mg/kg oral dose; pretreatment value = 61 mg/dL
Rattus norvegicus [36] = assay: Serum NEFA levels in female obese rats one week post treatment at 3 mg/kg oral dose; pretreatment value = 1.1 mg/dL
Rattus norvegicus [37] = assay: Serum NEFA levels in female obese rats one week post treatment at 30 mg/kg oral dose; pretreatment value = 1.2 mg/dL
Rattus norvegicus [38] = assay: Serum NEFA levels in female obese rats two weeks post treatment at 3 mg/kg oral dose; pretreatment value = 1.1 mg/dL
Rattus norvegicus [39] = assay: Insulin levels in female obese rats one week post treatment at 3 mg/kg oral dose; pretreatment value = 13.3 ng/mL
Rattus norvegicus [40] = assay: Insulin levels in female obese rats two weeks post treatment at 10 mg/kg oral dose; pretreatment value = 8.8 ng/mL
Rattus norvegicus [41] = assay: Insulin levels in female obese rats two weeks post treatment at 30 mg/kg oral dose; pretreatment value = 9 ng/mL

For `CC(C)(CO)CCCCOCCCCC(C)(C)CO`, the Activity (Rattus norvegicus [1]) was 70 mg/dL, the Activity (Rattus norvegicus [2]) was 0.83 mg/dL and the Activity (Rattus norvegicus [3]) was 140 mg/dL. The Activity (Rattus norvegicus [4]) was 629 mg/dL, the Activity (Rattus norvegicus [5]) was 79 mg/dL and the Activity (Rattus norvegicus [6]) was 134 mg/dL. It also gave an Activity (Rattus norvegicus [7]) of 222 mg/dL, an Activity (Rattus norvegicus [8]) of 107 mg/dL and an Activity (Rattus norvegicus [9]) of 117 mg/dL. It also gave an IC50 (Rattus norvegicus [10]) of 11 µM, an Activity (Rattus norvegicus [11]) of 33 mg/dL and an Activity (Rattus norvegicus [12]) of 26 mg/dL. For the same compound, the Change (Rattus norvegicus [13]) was -77%, the Change (Rattus norvegicus [14]) was -71% and the Change (Rattus norvegicus [15]) was 234%. For the same compound, the Change (Rattus norvegicus [16]) was 366%, the Change (Rattus norvegicus [17]) was -38% and the Change (Rattus norvegicus [18]) was 11%. For the same compound, the Activity (Rattus norvegicus [19]) was 12.8 ng/mL, the Activity (Rattus norvegicus [20]) was 1.5 mg/dL and the Activity (Rattus norvegicus [21]) was 0.76 mg/dL. For the same compound, the Activity (Rattus norvegicus [22]) was 14.2 ng/mL, the Activity (Rattus norvegicus [23]) was 8.9 ng/mL and the Activity (Rattus norvegicus [24]) was 9.9 ng/mL. It also gave an Activity (Rattus norvegicus [25]) of 1.1 mg/dL, an Activity (Rattus norvegicus [26]) of 0.75 mg/dL and an Activity (Rattus norvegicus [27]) of 14.5 ng/mL. For the same compound, the Activity (Rattus norvegicus [28]) was 101 mg/dL, the Activity (Rattus norvegicus [29]) was 20 mg/dL and the Activity (Rattus norvegicus [30]) was 14 mg/dL.

With `CC(C)(CO)CCCCCOCCCCCC(C)(C)CO` the Activity (Rattus norvegicus [31]) was 1159 mg/dL, the Activity (Rattus norvegicus [32]) was 1031 mg/dL and the Activity (Rattus norvegicus [33]) was 55 mg/dL. The Activity (Rattus norvegicus [34]) was 424 mg/dL, the Activity (Rattus norvegicus [35]) was 110 mg/dL and the Activity (Rattus norvegicus [8]) was 72 mg/dL. The IC50 (Rattus norvegicus [10]) was 4 µM, the Activity (Rattus norvegicus [11]) was 32 mg/dL and the Activity (Rattus norvegicus [12]) was 10 mg/dL. It also gave a Change (Rattus norvegicus [13]) of -91%, a Change (Rattus norvegicus [14]) of -82% and a Change (Rattus norvegicus [15]) of 99%. The Change (Rattus norvegicus [16]) was 133%, the Change (Rattus norvegicus [17]) was -82% and the Change (Rattus norvegicus [18]) was -68%. For the same compound, the Activity (Rattus norvegicus [36]) was 1.3 mg/dL, the Activity (Rattus norvegicus [37]) was 0.89 mg/dL and the Activity (Rattus norvegicus [38]) was 1.5 mg/dL. For the same compound, the Activity (Rattus norvegicus [39]) was 12.2 ng/mL, the Activity (Rattus norvegicus [40]) was 8.7 ng/mL and the Activity (Rattus norvegicus [41]) was 10.4 ng/mL. For the same compound, the Activity (Rattus norvegicus [28]) was 104 mg/dL, the Activity (Rattus norvegicus [29]) was 15 mg/dL and the Activity (Rattus norvegicus [30]) was 5 mg/dL.
